How the values were obtained:
[1] = organism: Homo sapiens; assay: Selectivity for human cloned nociceptin receptor over human kappa opioid receptor
[2] = target: T1, Nociceptin receptor (Homo sapiens, UniProt P41146); assay: Displacement of [125I][Tyr14]nociceptin FQ from human cloned nociceptin receptor expressed in CHO cells; type: cell-based
In short: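 Competition binding on CHO cell membranes expressing cloned human nociceptin receptor, radioligand [125I][Tyr14]nociceptin FQ; Ki determined from dose–response curves.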

[3] = target: Mu-type opioid receptor (Homo sapiens, UniProt P35372); assay: Displacement of [3H]diprenorphine from human mu opioid receptor expressed in CHO cells; type: cell-based
In short: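 CHO cell membranes expressing human opioid receptor; [3H]-diprenorphine as radioligand; Ki determined from dose–response curves.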

[4] = organism: Cavia porcellus; assay: Antitussive activity in guinea pig assessed as suppression of capsaicin-induced cough after 2 hrs; type: functional
In short: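 Guinea pig capsaicin-induced cough model; oral dosing; cough suppression read 2 h after dosing relative to placebo; ED50 derived.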

[5] = target: T1, Nociceptin receptor; assay: Agonist activity at human cloned nociceptin receptor expressed in CHO cells assessed as stimulation of [35S]GTPgammaS binding; type: functional, cell-based
In short: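 Membranes from cells transfected with nociceptin receptor; agonism measured as enhancement of [35S]GTPγS binding in presence of GDP; EC50 derived.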

[6] = target: T1, Nociceptin receptor; assay: Agonist activity at human cloned nociceptin receptor expressed in CHO cells assessed as stimulation of [35S]GTPgammaS binding at 10 uM; type: functional, cell-based
[7] = organism: Homo sapiens; assay: Selectivity for human cloned nociceptin receptor over human delta opioid receptor
[8] = target: T1, Nociceptin receptor; assay: Agonist activity at human cloned nociceptin receptor expressed in CHO cells assessed as stimulation of [35S]GTPgammaS binding at 5.5 uM; type: functional, cell-based
[9] = test system: Cavia porcellus; assay: Antitussive activity in guinea pig assessed as suppression of capsaicin-induced cough at 0.3 mg/kg, po; type: functional
[10] = organism: Homo sapiens; assay: Selectivity for human cloned nociceptin receptor over human mu opioid receptor

Sequence of Mu-type opioid receptor (P35372 whole entry): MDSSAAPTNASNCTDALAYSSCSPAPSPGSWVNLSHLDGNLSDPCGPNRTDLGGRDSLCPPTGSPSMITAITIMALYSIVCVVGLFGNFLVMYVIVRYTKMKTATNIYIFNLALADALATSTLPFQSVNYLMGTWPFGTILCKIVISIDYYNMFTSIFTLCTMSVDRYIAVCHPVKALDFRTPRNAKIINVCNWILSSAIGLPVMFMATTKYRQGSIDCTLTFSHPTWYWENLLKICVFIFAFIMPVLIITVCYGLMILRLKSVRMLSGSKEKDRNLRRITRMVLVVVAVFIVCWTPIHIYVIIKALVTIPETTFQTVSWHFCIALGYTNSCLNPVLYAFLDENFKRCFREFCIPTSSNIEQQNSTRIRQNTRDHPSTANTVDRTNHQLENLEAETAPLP
T1 sequence (P41146 whole entry): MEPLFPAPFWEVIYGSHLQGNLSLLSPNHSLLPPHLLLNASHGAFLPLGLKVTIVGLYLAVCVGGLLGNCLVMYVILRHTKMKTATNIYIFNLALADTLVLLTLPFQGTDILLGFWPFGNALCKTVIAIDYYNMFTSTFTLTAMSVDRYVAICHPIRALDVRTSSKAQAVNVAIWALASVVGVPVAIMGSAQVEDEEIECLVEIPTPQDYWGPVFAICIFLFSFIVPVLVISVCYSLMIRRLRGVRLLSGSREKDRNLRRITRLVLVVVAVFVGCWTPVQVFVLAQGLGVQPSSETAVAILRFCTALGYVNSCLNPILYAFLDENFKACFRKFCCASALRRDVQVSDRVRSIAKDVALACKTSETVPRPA

SMILES | Ki [2] | Ki [3] | also measured
CC(=O)NC[C@@]1(c2ccccc2)C[C@H]2CC[C@@H](C1)N2C(c1ccccc1Cl)c1ccccc1Cl | 20 nM | 777 nM | fold change (FC) [1]: 32; ED50 [4]: 0.19 mg/kg; EC50 [5]: 269 nM; Activity [6]: 122%; fold change (FC) [7]: 300
CCNC[C@@]1(c2cccc(OC)n2)C[C@H]2CC[C@@H](C1)N2C(c1ccccc1Cl)c1ccccc1Cl | 20 nM | 442 nM | 
COc1cccc([C@]2(CN)C[C@H]3CC[C@@H](C2)N3C(c2ccccc2Cl)c2ccccc2Cl)n1 | 11 nM | 123 nM | fold change (FC) [1]: 36; fold change (FC) [7]: 300
O=C1CCCN1C[C@@]1(Cc2ccccc2)C[C@H]2CC[C@@H](C1)N2C(c1ccccc1Cl)c1ccccc1Cl | 336 nM |  | 
CN(C)C[C@@]1(c2ccccc2)C[C@H]2CC[C@@H](C1)N2C(c1ccccc1Cl)c1ccccc1Cl | 17 nM | 1490 nM | fold change (FC) [1]: 31; Activity [8]: 104%; EC50 [5]: 483 nM; Activity [9]: 36%; fold change (FC) [7]: 300
CC(=O)NC[C@@]1(c2ccc(Br)cn2)C[C@H]2CC[C@@H](C1)N2C(c1ccccc1Cl)c1ccccc1Cl | 27 nM | 752 nM | 
NC[C@@]1(c2cccc(F)n2)C[C@H]2CC[C@@H](C1)N2C(c1ccccc1Cl)c1ccccc1Cl | 29 nM |  | 
COc1ccc([C@]2(CNC(C)=O)C[C@H]3CC[C@@H](C2)N3C(c2ccccc2Cl)c2ccccc2Cl)nc1 | 62 nM | 3450 nM | 
CC(=O)NC[C@@]1(c2ccccn2)C[C@H]2CC[C@@H](C1)N2C(c1ccccc1Cl)c1ccccc1Cl | 5 nM | 374 nM | fold change (FC) [10]: 75
O=C1CCCN1C[C@@]1(c2ccccc2)C[C@H]2CC[C@@H](C1)N2C(c1ccccc1Cl)c1ccccc1Cl | 68 nM |  | 
Fc1ccc(C[C@]2(CN3CCCC3)C[C@H]3CC[C@@H](C2)N3C(c2ccccc2Cl)c2ccccc2Cl)cc1 | 58 nM |  | 
Clc1ccccc1C(c1ccccc1Cl)N1[C@@H]2CC[C@H]1C[C@@]1(CNc3ccccc31)C2 | 50 nM | 1200 nM | 
CCNC[C@]1(Cc2ccccc2)C[C@H]2CC[C@@H](C1)N2C(c1ccccc1Cl)c1ccccc1Cl | 39 nM |  | 
COc1ccc([C@]2(CNC(C)=O)C[C@H]3CC[C@@H](C2)N3C(c2ccccc2Cl)c2ccccc2Cl)cc1 | 118 nM | 2410 nM | 
CCNC[C@@]1(c2ccccn2)C[C@H]2CC[C@@H](C1)N2C(c1ccccc1Cl)c1ccccc1Cl | 6 nM | 743 nM | fold change (FC) [10]: 75
CC(=O)NC[C@@]1(C2CCCCN2)C[C@H]2CC[C@@H](C1)N2C(c1ccccc1Cl)c1ccccc1Cl (stereo not given in full) | 27 nM |  | 
CC(=O)NC[C@@]1(Cc2ccc(F)cc2)C[C@H]2CC[C@@H](C1)N2C(c1ccccc1Cl)c1ccccc1Cl | 15 nM | 782 nM | EC50 [5]: 129 nM; Activity [6]: 124%; Activity [9]: 23%
CC(=O)NC[C@@]1(c2ccc(N3CCCCC3)cn2)C[C@H]2CC[C@@H](C1)N2C(c1ccccc1Cl)c1ccccc1Cl | 99 nM |  | 
NC[C@@]1(c2ccccc2)C[C@H]2CC[C@@H](C1)N2C(c1ccccc1Cl)c1ccccc1Cl | 6 nM | 674 nM | fold change (FC) [1]: 30; fold change (FC) [7]: 300; fold change (FC) [10]: 112
CC(=O)N(C)C[C@@]1(c2ccccc2)C[C@H]2CC[C@@H](C1)N2C(c1ccccc1Cl)c1ccccc1Cl | 210 nM | 2620 nM | fold change (FC) [10]: 13
CNC[C@@]1(c2ccccc2)C[C@H]2CC[C@@H](C1)N2C(c1ccccc1Cl)c1ccccc1Cl | 10 nM | 566 nM | 
CN(C)C[C@@]1(c2cccc(F)n2)C[C@H]2CC[C@@H](C1)N2C(c1ccccc1Cl)c1ccccc1Cl | 104 nM | 3980 nM | 

SMILES | Ki [2] | Ki [3] | also measured
CN(C)C[C@@]1(c2ccccn2)C[C@H]2CC[C@@H](C1)N2C(c1ccccc1Cl)c1ccccc1Cl | 7 nM | 785 nM | EC50 [5]: 156 nM; fold change (FC) [10]: 75
Cc1ccc2c(c1)[C@]1(CN2)C[C@H]2CC[C@@H](C1)N2C(c1ccccc1Cl)c1ccccc1Cl | 74 nM | 998 nM | 
CN(C)C[C@@]1(Cc2ccccc2)C[C@H]2CC[C@@H](C1)N2C(c1ccccc1Cl)c1ccccc1Cl | 55 nM |  | 
CC(=O)NC[C@@]1(c2ccc(F)cc2)C[C@H]2CC[C@@H](C1)N2C(c1ccccc1Cl)c1ccccc1Cl | 31 nM | 2110 nM | fold change (FC) [10]: 68
CC(=O)NC[C@@]1(c2ncccc2C)C[C@H]2CC[C@@H](C1)N2C(c1ccccc1Cl)c1ccccc1Cl | 173 nM |  | 
CC(=O)NC[C@@]1(Cc2ccccc2)C[C@H]2CC[C@@H](C1)N2C(c1ccccc1Cl)c1ccccc1Cl | 12 nM | 458 nM | fold change (FC) [1]: 34; fold change (FC) [7]: 300
Clc1ccccc1C(c1ccccc1Cl)N1[C@@H]2CC[C@H]1C[C@](CN1CCCC1)(c1ccccc1)C2 | 70 nM | 4170 nM | 
NC[C@@]1(Cc2ccccc2)C[C@H]2CC[C@@H](C1)N2C(c1ccccc1Cl)c1ccccc1Cl | 11 nM | 1340 nM | fold change (FC) [1]: 33; fold change (FC) [7]: 300; fold change (FC) [10]: 121
NC[C@@]1(c2cccnc2)C[C@H]2CC[C@@H](C1)N2C(c1ccccc1Cl)c1ccccc1Cl | 82 nM |  | 
Clc1ccccc1C(c1ccccc1Cl)N1[C@@H]2CC[C@H]1C[C@@](Cc1ccccc1)(CN1CCCC1)C2 | 116 nM |  | 
Fc1ccc2c(c1)[C@]1(CN2)C[C@H]2CC[C@@H](C1)N2C(c1ccccc1Cl)c1ccccc1Cl | 39 nM | 1710 nM | 
NC[C@@]1(c2ncccc2CN2CCCCC2)C[C@H]2CC[C@@H](C1)N2C(c1ccccc1Cl)c1ccccc1Cl | 245 nM |  | 
COc1cccc([C@]2(CNC(C)=O)C[C@H]3CC[C@@H](C2)N3C(c2ccccc2Cl)c2ccccc2Cl)n1 | 4 nM | 251 nM | 
CC(=O)NC[C@@]1(c2cccc(F)n2)C[C@H]2CC[C@@H](C1)N2C(c1ccccc1Cl)c1ccccc1Cl | 24 nM | 1280 nM | 
COC(=O)NC[C@@]1(c2ccccc2)C[C@H]2CC[C@@H](C1)N2C(c1ccccc1Cl)c1ccccc1Cl | 20 nM | 905 nM | 
NC[C@@]1(c2ccccn2)C[C@H]2CC[C@@H](C1)N2C(c1ccccc1Cl)c1ccccc1Cl | 7 nM | 617 nM | fold change (FC) [1]: 35; fold change (FC) [7]: 300; fold change (FC) [10]: 75
NC[C@@]1(Cc2ccc(F)cc2)C[C@H]2CC[C@@H](C1)N2C(c1ccccc1Cl)c1ccccc1Cl | 34 nM | 1410 nM | Activity [8]: 87%; EC50 [5]: 124 nM
CC(=O)NC[C@@]1(c2cccnc2)C[C@H]2CC[C@@H](C1)N2C(c1ccccc1Cl)c1ccccc1Cl | 35 nM |  | 
NC[C@@]1(C2CCCCN2)C[C@H]2CC[C@@H](C1)N2C(c1ccccc1Cl)c1ccccc1Cl (stereo not given in full) | 17 nM |  | 
CC(=O)NC[C@@]1(c2ncccc2CN2CCCCC2)C[C@H]2CC[C@@H](C1)N2C(c1ccccc1Cl)c1ccccc1Cl | 670 nM | 758 nM | 
Cc1cccnc1[C@]1(CN)C[C@H]2CC[C@@H](C1)N2C(c1ccccc1Cl)c1ccccc1Cl | 50 nM |  | 

From ChEMBL document CHEMBL1152183, “Structure-activity relationships of 3-substituted N-benzhydryl-nortropane analogs as nociceptin receptor ligands for the treatment of cough” (Bioorg Med Chem Lett, 2008)
